Test results: ChEMBL document CHEMBL3525987, “Assessment of exposure of metabolites in preclinical species and humans at steady state from the single-dose radiolabeled absorption, distribution, metabolism, and excretion studies: a case study” (Drug Metab Dispos, 2012)

Tests used:
[1] = Retention time of the compound by HPLC analysis; type: physicochemical; parameters: dosed compound name [14C]lixivaptan
Homo sapiens [2] = assay: Drug level in human plasma treated with [14C]lixivaptan at 100 mg, po administered as single dose measured after 2 hrs by liquid scintillation counting; type: ADME, organism-based; parameters: dosed compound name [14C]lixivaptan; conditions: in vivo
In short: (§1)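 Healthy male volunteers fasted ≥10 h, given single oral 100 mg (200 µCi) [14C]drug as two 50-mg capsules with 250 ml water. Plasma (from ~50 ml blood) at 0.5, 2, 4, 8, 12, 24, 36 h, profiled per subject. Acetonitrile extraction, C18 radio-HPLC with 0.2% formic acid acetonitrile/water gradient, on-line radioactivity detection as % plasma radioactivity; ng-equiv/ml from % × total radioactivity.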

Homo sapiens [3] = assay: Drug level in human plasma treated with [14C]lixivaptan at 100 mg, po administered as single dose measured after 36 hrs by liquid scintillation counting; type: ADME, organism-based; parameters: dosed compound name [14C]lixivaptan; conditions: in vivo; in short: as §1
Homo sapiens [4] = assay: Drug level in human plasma treated with [14C]lixivaptan at 100 mg, po administered as single dose measured after 8 hrs by liquid scintillation counting; type: ADME, organism-based; parameters: dosed compound name [14C]lixivaptan; conditions: in vivo; in short: as §1
Homo sapiens [5] = assay: Drug level in human plasma treated with [14C]lixivaptan at 100 mg, po administered as single dose measured after 4 hrs by liquid scintillation counting; type: ADME, organism-based; parameters: dosed compound name [14C]lixivaptan; conditions: in vivo; in short: as §1
Homo sapiens [6] = assay: Drug level in human plasma treated with [14C]lixivaptan at 100 mg, po administered as single dose measured after 24 hrs by liquid scintillation counting; type: ADME, organism-based; parameters: dosed compound name [14C]lixivaptan; conditions: in vivo; in short: as §1
Homo sapiens [7] = assay: Drug level in human plasma treated with [14C]lixivaptan at 100 mg, po administered as single dose measured after 0.5 hrs by liquid scintillation counting; type: ADME, organism-based; parameters: dosed compound name [14C]lixivaptan; conditions: in vivo; in short: as §1
Homo sapiens [8] = assay: Drug level in human plasma treated with [14C]lixivaptan at 100 mg, po administered as single dose measured after 12 hrs by liquid scintillation counting; type: ADME, organism-based; parameters: dosed compound name [14C]lixivaptan; conditions: in vivo; in short: as §1
Rattus norvegicus [9] = assay: Drug level in female Sprague-Dawley rat plasma treated with [14C]lixivaptan at 10 mg/kg, po administered as single dose via gavage measured after 8 hrs by liquid scintillation counting; type: ADME, organism-based; parameters: dose 10 mg/kg, dosed compound name [14C]lixivaptan, route oral; conditions: in vivo
In short: (§2)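 Single oral gavage of [14C]drug (10 mg/kg, 10 ml/kg) as suspension in deionized water with pluronic F68, ~29.8 µCi/mg; SD rats fasted 18 h, fed 4 h post-dose. Blood by cardiac puncture under isoflurane, 3 rats/time/gender, into K2EDTA at 1, 8, 24 h; plasma extracted twice with 2 vol acetonitrile, radio-HPLC on C18 with flow radioactivity detection, expressed as % plasma radioactivity.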

Canis familiaris [10] = assay: Drug level in beagle dog plasma treated with [14C]lixivaptan at 10 mg/kg, po administered as single dose measured after 2 hrs by liquid scintillation counting; type: ADME, organism-based, Canis lupus familiaris; parameters: dose 10 mg/kg, dosed compound name [14C]lixivaptan, route oral; conditions: in vivo
In short: (§3)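 Four male beagles fasted 18 h were gavaged once with [14C]lixivaptan at 10 mg/kg (2 ml/kg). The 5.0 mg/ml suspension was in deionized water with pluronic F68 (1.04 µCi/mg). Jugular K2EDTA plasma was taken at 2, 8 and 24 h and extracted twice with 2 volumes of acetonitrile. Profiling used C18 radio-HPLC (ammonium formate/acetonitrile gradient) with on-line flow scintillation detection. Each peak is reported as percent of plasma radioactivity.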

Rattus norvegicus [11] = assay: Drug level in female Sprague-Dawley rat plasma treated with [14C]lixivaptan at 10 mg/kg, po administered as single dose via gavage measured after 24 hrs by liquid scintillation counting; type: ADME, organism-based; parameters: dose 10 mg/kg, dosed compound name [14C]lixivaptan, route oral; conditions: in vivo
In short: (§4)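 Sprague-Dawley rats (9/gender) were fasted 18 h and gavaged once with [14C]lixivaptan at 10 mg/kg (10 ml/kg), about 29.8 µCi/mg, suspended in deionized water with pluronic F68. Plasma came by cardiac puncture under isoflurane at 1, 8 and 24 h (3/gender/time) and was extracted twice with 2 volumes of acetonitrile. C18 radio-HPLC with a flow scintillation detector gave percent of plasma radioactivity per peak.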

Rattus norvegicus [12] = assay: Toxicity in male Sprague-Dawley rat treated with [14C]lixivaptan at 10 mg/kg, po administered as single dose via gavage; type: organism-based; parameters: dose 10 mg/kg, dosed compound name [14C]lixivaptan, route oral; conditions: in vivo
Canis familiaris [13] = assay: Drug level in beagle dog plasma treated with [14C]lixivaptan at 10 mg/kg, po administered as single dose measured after 8 hrs by liquid scintillation counting; type: ADME, organism-based, Canis lupus familiaris; parameters: dose 10 mg/kg, dosed compound name [14C]lixivaptan, route oral; conditions: in vivo; in short: as §3
Canis familiaris [14] = assay: Drug level in beagle dog plasma treated with [14C]lixivaptan at 10 mg/kg, po administered as single dose measured after 24 hrs by liquid scintillation counting; type: ADME, organism-based, Canis lupus familiaris; parameters: dose 10 mg/kg, dosed compound name [14C]lixivaptan, route oral; conditions: in vivo; in short: as §3
Rattus norvegicus [15] = assay: Toxicity in female Sprague-Dawley rat treated with [14C]lixivaptan at 10 mg/kg, po administered as single dose via gavage; type: organism-based; parameters: dose 10 mg/kg, dosed compound name [14C]lixivaptan, route oral; conditions: in vivo
Rattus norvegicus [16] = assay: Drug level in male Sprague-Dawley rat plasma treated with [14C]lixivaptan at 10 mg/kg, po administered as single dose via gavage measured after 1 hr by liquid scintillation counting; type: ADME, organism-based; parameters: dose 10 mg/kg, dosed compound name [14C]lixivaptan, route oral; conditions: in vivo; in short: as §2
Rattus norvegicus [17] = assay: Drug level in female Sprague-Dawley rat plasma treated with [14C]lixivaptan at 10 mg/kg, po administered as single dose via gavage measured after 1 hr by liquid scintillation counting; type: ADME, organism-based; parameters: dose 10 mg/kg, dosed compound name [14C]lixivaptan, route oral; conditions: in vivo; in short: as §4
Canis familiaris [18] = assay: Toxicity in beagle dog treated with [14C]lixivaptan at 10 mg/kg, po administered as single dose via gavage; type: organism-based, Canis lupus familiaris; parameters: dose 10 mg/kg, dosed compound name [14C]lixivaptan, route oral; conditions: in vivo
Homo sapiens [19] = assay: AUC (0 to 24 hrs) in human treated with [14C]lixivaptan at 100 mg, po administered as single dose; type: ADME, organism-based, Plasma; parameters: time < 24 hr, dose 100 mg, route oral, dosed compound name [14C]lixivaptan; conditions: in vivo
In short: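 Healthy young men fasted 10 h and took one oral dose of [14C]lixivaptan, 100 mg (200 µCi) as two capsules with water, eating 4 h later. Plasma from each subject at 0.5, 2, 4, 8, 12, 24 and 36 h was acetonitrile-extracted and profiled by C18 radio-HPLC (formic acid/acetonitrile gradient) with flow detection. Component concentrations were % of radioactivity × total plasma radioactivity, giving AUC0-24 in ng-equiv.h/ml.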

Homo sapiens [20] = assay: Drug concentration at steady state in human treated with [14C]lixivaptan at 100 mg, po qd for 7 days by LC/MS/MS analysis; type: ADME, organism-based; parameters: dosed compound name Lixivaptan; conditions: in vivo, 168 h
In short: (§5)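 Phase 1 human study with lixivaptan 100 mg orally once daily and blood taken on the final day. Parent and two abundant metabolites were quantified in plasma with a validated LC-MS/MS assay.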

Homo sapiens [21] = assay: AUC at steady state in human treated with [14C]lixivaptan at 100 mg, po qd for 7 days by LC/MS/MS analysis; type: ADME, organism-based, Plasma; parameters: dosed compound name Lixivaptan; conditions: in vivo, 168 h; in short: as §5
Homo sapiens [22] = assay: Cmax in human treated with [14C]lixivaptan at 100 mg, po qd for 7 days; type: ADME, organism-based; parameters: dose 100 mg, route oral, dosed compound name [14C]lixivaptan; conditions: in vivo, 168 h
Homo sapiens [23] = assay: AUC in human treated with [14C]lixivaptan at 100 mg, po qd for 7 days; type: ADME, organism-based, Plasma; parameters: dosed compound name [14C]lixivaptan; conditions: in vivo, 168 h
Rattus norvegicus [24] = assay: Drug level in male Sprague-Dawley rat plasma treated with [14C]lixivaptan at 10 mg/kg, po administered as single dose via gavage measured after 24 hrs by liquid scintillation counting; type: ADME, organism-based; parameters: dose 10 mg/kg, dosed compound name [14C]lixivaptan, route oral; conditions: in vivo; in short: as §2
Rattus norvegicus [25] = assay: AUC (0 to 24 hrs) in female Sprague-Dawley rat treated with [14C]lixivaptan at 10 mg/kg, po administered as single dose via gavage; type: ADME, organism-based, Plasma; parameters: time < 24 hr, dose 10 mg/kg, dosed compound name [14C]lixivaptan, route oral; conditions: in vivo; in short: as §4
Canis familiaris [26] = assay: AUC (0 to 24 hrs) in beagle dog treated with [14C]lixivaptan at 10 mg/kg, po administered as single dose; type: ADME, organism-based, Canis lupus familiaris, Plasma; parameters: time < 24 hr, dose 10 mg/kg, dosed compound name [14C]lixivaptan, route oral; conditions: in vivo
Rattus norvegicus [27] = assay: Drug level in male Sprague-Dawley rat plasma treated with [14C]lixivaptan at 10 mg/kg, po administered as single dose via gavage measured after 8 hrs by liquid scintillation counting; type: ADME, organism-based; parameters: dose 10 mg/kg, dosed compound name [14C]lixivaptan, route oral; conditions: in vivo; in short: as §2
Rattus norvegicus [28] = assay: AUC (0 to 24 hrs) in male Sprague-Dawley rat treated with [14C]lixivaptan at 10 mg/kg, po administered as single dose via gavage; type: ADME, organism-based, Plasma; parameters: time < 24 hr, dose 10 mg/kg, dosed compound name [14C]lixivaptan, route oral; conditions: in vivo; in short: as §4

| Retention_time [1] [min] | Compound recovery (Homo sapiens [2]) [%] | Compound recovery (Homo sapiens [3]) [%] | Compound recovery (Homo sapiens [4]) [%] | Compound recovery (Homo sapiens [5]) [%] | Compound recovery (Homo sapiens [6]) [%] | Compound recovery (Homo sapiens [7]) [%] | Compound recovery (Homo sapiens [8]) [%] | Compound recovery (Rattus norvegicus [9]) [%] | Compound recovery (Canis familiaris [10]) [%] | Compound recovery (Rattus norvegicus [11]) [%] | Compound recovery (Canis familiaris [13]) [%] | Compound recovery (Canis familiaris [14]) [%] | Compound recovery (Rattus norvegicus [16]) [%] | Compound recovery (Rattus norvegicus [17]) [%] | AUC (Homo sapiens [19]) [ng.Eq.hr/ml] | Css (Homo sapiens [20]) [ng/mL] | SMILES | Activity (Rattus norvegicus [12]) | Activity (Rattus norvegicus [15]) | Activity (Canis familiaris [18]) | other results |
| --- | --- | --- | --- | --- | --- | --- | --- | --- | --- | --- | --- | --- | --- | --- | --- | --- | --- | --- | --- | --- | --- |
| 25.2 | 2.2 | 3.8 | 2.1 | 2.4 | 4.2 | 2.7 | 1.6 | – | – | – | – | – | – | – | – | – | Cc1ccc(F)cc1C(=O)Nc1ccc(C(=O)N2Cc3cccn3C(O)c3ccccc32)c(Cl)c1 (stereo not given) | – | – | – | – |
| – | – | – | – | – | – | – | – | 25.2 | 19.4 | 2.6 | 11.1 | 3.9 | 5.4 | 36.2 | – | – | Cc1ccc(F)cc1C(=O)Nc1ccc(C(=O)N2CC3C=CC(=O)N3Cc3ccccc32)c(Cl)c1 (stereo not given) | Non-toxic | Non-toxic | Non-toxic | – |
| 23.3 | 16.5 | 7.6 | 12.2 | 16.8 | 11 | 4.1 | 11.2 | – | – | – | – | – | – | – | 2680 | 454 | Cc1ccc(F)cc1C(=O)Nc1ccc(C(=O)Nc2ccccc2Cn2cccc2C(=O)O)c(Cl)c1 | Non-toxic | Non-toxic | Non-toxic | AUCss (Homo sapiens [21]): 3040 ng·h/mL; Cmax (Homo sapiens [22]): 290 ng/mL; AUC (Homo sapiens [23]): 2680 ng·h/mL |
| 24.5 | 12.6 | 35.2 | 28.4 | 19.6 | 38.8 | 1.5 | 30.1 | 42.4 | 15.3 | 97.4 | 29.7 | 38.7 | 58.5 | 9 | 5180 | 658 | Cc1ccc(F)cc1C(=O)Nc1ccc(C(=O)Nc2ccccc2C(=O)O)c(Cl)c1 | Non-toxic | Non-toxic | Non-toxic | Compound recovery (Rattus norvegicus [24]): 67.8%; AUC (Rattus norvegicus [25]): 11100 ng.Eq.hr/ml; AUC (Canis familiaris [26]): 22400 ng.Eq.hr/ml; AUCss (Homo sapiens [21]): 6610 ng·h/mL; Compound recovery (Rattus norvegicus [27]): 73.9%; Cmax (Homo sapiens [22]): 278 ng/mL; AUC (Rattus norvegicus [28]): 32100 ng.Eq.hr/ml; AUC (Homo sapiens [23]): 5180 ng·h/mL |
| 20.2 | 1.5 | – | 2.4 | 2.5 | 2.1 | 0.6 | 2.1 | – | – | – | – | – | – | – | 268 | – | Cc1ccc(F)cc1C(=O)Nc1ccc(C(=O)N2C=C3CCC(=O)N3Cc3ccccc32)c(Cl)c1 | – | – | – | – |
